We go through 7 compounds from ChEMBL document CHEMBL1143977, “Disruption of Kv1.1 N-type inactivation by novel small molecule inhibitors (disinactivators)” (Bioorg Med Chem, 2008).

For assay [1], the target named is T1, Potassium voltage-gated channel subfamily A member 4 (Homo sapiens, UniProt P22459). In words: Inhibition of Kv1.4 channel inactivation expressed in xenopus oocytes by voltage clamp assay. Type of assay: cell-based, Oocyte. A digest of the protocol:
(§1)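 Kv1.4 expressed in stage V–VI Xenopus oocytes and recorded 1–4 days after injection. Two-electrode voltage clamp in perfused ND-96 (pH 7.6), held at −80 mV with 200 ms steps to +50 mV. Compound up to 50 µM, current followed 2–8 min after application. Disinactivation = 100·Iss/Ipeak, three experiments.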

Assay [2] concerns the target T2, Potassium voltage-gated channel subfamily A member 1 (Homo sapiens, UniProt Q09470). In words: Inhibition of Kvbeta-1-mediated inactivation of Kv1.1 channel expressed in xenopus oocytes by voltage clamp assay. Type of assay: cell-based, Oocyte. In a few lines: (§2)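 Stage V–VI Xenopus oocytes injected with ~0.5–5 ng mRNA and kept 1–4 days in ND-96 (pH 7.6). Either Kv1.1 plus Kvβ1 RNA at 1:160, or a chimera (Kvβ1 residues 1–70 fused through a Ser to Kv1.1 N-terminus). Two-electrode clamp in perfused ND-96 with 3 M KCl electrodes. Held at −80 mV, stepped 200 ms to +50 mV. Disinactivation = 100·Iss/Ipeak, ≥3 experiments, mean ± SEM. EC50 from logistic fit.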

Assay [3] has as its target T3, Voltage-gated potassium channel subfamily A member 1/beta-1 (Homo sapiens, UniProt Q09470+Q14722). The assay can be described thus: Inhibition of Kv1.1/Kvbeta1 N terminal chimera channel inactivation expressed in xenopus oocytes by voltage clamp assay. It counts as cell-based, Oocyte. A digest of the protocol: as §2
For assay [4], the target named is T4, A-type voltage-gated potassium channel KCND2 (Homo sapiens) (UniProt Q9NZV8).
T4 sequence (whole entry): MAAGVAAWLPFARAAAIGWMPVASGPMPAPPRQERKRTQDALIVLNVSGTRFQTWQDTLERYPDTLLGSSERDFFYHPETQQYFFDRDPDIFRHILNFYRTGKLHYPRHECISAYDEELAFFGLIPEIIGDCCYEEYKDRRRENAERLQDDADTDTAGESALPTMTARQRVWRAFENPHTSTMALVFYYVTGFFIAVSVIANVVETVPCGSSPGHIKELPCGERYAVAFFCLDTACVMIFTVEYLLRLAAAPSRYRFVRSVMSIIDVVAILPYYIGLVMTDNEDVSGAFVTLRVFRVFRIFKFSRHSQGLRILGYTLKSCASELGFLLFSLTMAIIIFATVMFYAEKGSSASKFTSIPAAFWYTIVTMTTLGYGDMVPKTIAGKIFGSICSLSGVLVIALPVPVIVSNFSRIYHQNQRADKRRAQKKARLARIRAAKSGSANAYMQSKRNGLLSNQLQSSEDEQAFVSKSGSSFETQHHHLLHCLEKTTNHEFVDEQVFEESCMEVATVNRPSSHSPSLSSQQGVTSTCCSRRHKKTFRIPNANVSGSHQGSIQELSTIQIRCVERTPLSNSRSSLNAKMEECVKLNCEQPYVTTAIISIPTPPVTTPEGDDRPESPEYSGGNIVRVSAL
In words: Inhibition of Kv4.2 channel inactivation expressed in xenopus oocytes at 30 uM by voltage clamp assay. Type of assay: cell-based. As to conditions: Oocyte.

The subject of assay [5] is Mus musculus. The assay can be described thus: Anticonvulsant activity in ip dosed CF1 mouse assessed as inhibition of pentylenetetrazole-induced seizure. Type of assay: functional. In a few lines:
(§3)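 Male CF-1 mice, 20–25 g, free access to food and water. Compound in 2% Tween 80/1% methylcellulose/saline given ip 30 min before PTZ 85 mg/kg sc. Mice observed 30 min in individual chambers. Groups of eight scored for presence or absence of clonic seizure (forelimb and hindlimb paddling with loss of righting). ED50 in mg/kg, or number of mice seizing out of eight.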

The target of assay [6] is T2, Potassium voltage-gated channel subfamily A member 1. The assay can be described thus: Inhibition of Kvbeta-1-mediated inactivation of Kv1.1 channel expressed in xenopus oocytes at 50 uM by voltage clamp assay. Type of assay: cell-based. The arrangement: scale not given: the % may be the effect or the level left. As to conditions: Oocyte. A digest of the protocol:
as §2

For assay [7], the target named is T3, Voltage-gated potassium channel subfamily A member 1/beta-1. The assay can be described thus: Inhibition of Kv1.1/Kvbeta1 N terminal chimera channel inactivation expressed in xenopus oocytes at 50 uM by voltage clamp assay. It counts as cell-based. The arrangement: scale not given: the % may be the effect or the level left. As to conditions: Oocyte. A digest of the protocol:
as §2

For assay [8], the target named is T1, Potassium voltage-gated channel subfamily A member 4. The assay can be described thus: Inhibition of Kv1.4 channel inactivation expressed in xenopus oocytes at 50 uM by voltage clamp assay. As to conditions: Oocyte. Further details: scale not given: the % may be the effect or the level left. Type of assay: cell-based. In a few lines: as §1
The target of assay [9] is T2, Potassium voltage-gated channel subfamily A member 1. In words: Inhibition of Kvbeta-1-mediated inactivation of Kv1.1 channel expressed in xenopus oocytes at 150 uM by voltage clamp assay. Type of assay: cell-based. As to conditions: Oocyte. Further details: scale not given: the % may be the effect or the level left.
Assay [10] has the same target. The assay can be described thus: Inhibition of Kvbeta-1-mediated inactivation of Kv1.1 channel expressed in xenopus oocytes at 200 uM by voltage clamp assay. As to conditions: Oocyte. Type of assay: cell-based. Further details: scale not given: the % may be the effect or the level left.
Assay [11] has the same target. In words: Inhibition of Kv-beta-1 mediated inactivation of Kv1.1 channel assessed as intracellular calcium accumulation in Tsa201 cells at 50 uM by FLIPR assay. Type of assay: cell-based. In a few lines: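 Tsa201 cells plated at 50,000/well and used the following day. Loaded with 3 µM Fluo-4 AM in HBSS with 2.5 mM probenecid, 60 min at 37 °C, then washed into calcium-free HBSS. Baseline read 5 s, compound added at final 50 µM (A23187 reference at 10 µM), fluorescence followed 3 min. Signal normalized to background. BAPTA-AM 10 µM counter-check for autofluorescence.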
A general note: A change in cytosolic calcium serves as a functional read-out for many receptors and channels.

Assay [12] deals with Mus musculus. In words: Anticonvulsant activity in CF1 mouse assessed as inhibition of pentylenetetrazole-induced seizure at 100 mg/kg, ip. It counts as functional, organism-based. Further details: dose 100 mg/kg. In a few lines:
as §3

Assay [13] deals with T2, Potassium voltage-gated channel subfamily A member 1. In words: Inhibition of Kv-beta-1 mediated inactivation of Kv1.1 channel assessed as intracellular calcium accumulation in Tsa201 cells at 50 uM by FLIPR assay.

Activity calls are given as the source filed them. The rule behind the calls is not given here.

T2 sequence (Q09470 whole entry, the tested form may be a part): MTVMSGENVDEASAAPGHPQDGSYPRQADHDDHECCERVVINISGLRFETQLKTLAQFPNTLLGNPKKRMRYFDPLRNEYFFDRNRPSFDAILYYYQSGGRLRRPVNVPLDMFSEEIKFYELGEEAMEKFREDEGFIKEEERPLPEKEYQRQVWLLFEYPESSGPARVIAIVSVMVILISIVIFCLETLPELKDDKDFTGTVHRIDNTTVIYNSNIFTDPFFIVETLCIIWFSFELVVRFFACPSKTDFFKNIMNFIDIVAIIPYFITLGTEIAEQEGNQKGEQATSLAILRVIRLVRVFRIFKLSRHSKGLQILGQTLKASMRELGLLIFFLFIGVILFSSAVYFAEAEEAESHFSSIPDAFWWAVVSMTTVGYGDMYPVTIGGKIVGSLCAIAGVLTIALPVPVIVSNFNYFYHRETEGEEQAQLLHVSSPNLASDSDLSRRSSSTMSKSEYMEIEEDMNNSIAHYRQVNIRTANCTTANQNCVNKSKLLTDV
T1 sequence (P22459 whole entry, the tested form may be a part): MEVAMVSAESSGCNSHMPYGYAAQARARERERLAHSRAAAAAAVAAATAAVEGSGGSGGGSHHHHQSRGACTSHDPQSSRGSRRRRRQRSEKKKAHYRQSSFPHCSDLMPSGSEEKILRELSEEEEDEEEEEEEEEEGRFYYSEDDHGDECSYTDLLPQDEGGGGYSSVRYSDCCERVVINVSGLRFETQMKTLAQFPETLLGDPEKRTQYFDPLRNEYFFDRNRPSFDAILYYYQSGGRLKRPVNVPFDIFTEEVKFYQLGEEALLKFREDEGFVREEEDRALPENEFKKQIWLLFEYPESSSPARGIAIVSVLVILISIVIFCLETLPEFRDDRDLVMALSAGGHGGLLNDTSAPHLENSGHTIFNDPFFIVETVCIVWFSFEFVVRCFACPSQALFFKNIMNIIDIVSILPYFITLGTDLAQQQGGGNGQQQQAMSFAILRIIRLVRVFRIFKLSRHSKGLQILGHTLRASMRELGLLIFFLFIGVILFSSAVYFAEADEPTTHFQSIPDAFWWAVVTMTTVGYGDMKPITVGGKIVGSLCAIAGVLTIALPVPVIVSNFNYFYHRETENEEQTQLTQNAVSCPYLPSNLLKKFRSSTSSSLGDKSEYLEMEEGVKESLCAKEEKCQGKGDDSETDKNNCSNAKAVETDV
T3 sequence (Q09470 whole entry): as the sequence (Q09470 whole entry, the tested form may be a part) above
T3 sequence (Q14722 whole entry): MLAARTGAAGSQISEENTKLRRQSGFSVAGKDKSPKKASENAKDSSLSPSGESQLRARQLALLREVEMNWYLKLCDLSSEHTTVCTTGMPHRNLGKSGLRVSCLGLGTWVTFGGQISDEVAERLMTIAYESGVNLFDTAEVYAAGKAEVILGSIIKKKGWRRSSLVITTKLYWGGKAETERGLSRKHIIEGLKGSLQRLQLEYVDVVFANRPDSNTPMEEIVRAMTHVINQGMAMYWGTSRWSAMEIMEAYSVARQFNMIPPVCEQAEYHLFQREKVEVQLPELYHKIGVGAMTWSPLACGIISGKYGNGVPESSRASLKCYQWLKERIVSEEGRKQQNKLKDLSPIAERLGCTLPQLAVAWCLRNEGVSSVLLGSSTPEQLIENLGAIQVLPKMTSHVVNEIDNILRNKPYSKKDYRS

As to `CC1(C)OCC(Br)([N+](=O)[O-])CO1`, the concentration giving a half-maximal response (EC50) in [1] was 2.3 µM; in [2], 4.3 µM; in assay [3], 16.7 µM. The outcome in [4] was inactive. For the same compound, the ED50 in [5] was 139 mg/kg.
For `O=[N+]([O-])C1(Br)COC(c2ccccc2)OC1` (stereo not drawn), the concentration giving a half-maximal response (EC50) amounted to 1.3 µM in [1], 7.1 µM in assay [2] and 8.9 µM in assay [3]. In addition, the result in assay [4] was inactive.
Regarding `CC1(c2ccccc2)NC(=O)N(C(=O)/C=C/c2ccc(F)cc2)C1=O` (stereo not drawn), the figures for the Activity in assay [6] and in assay [7] were 52.5% and 34%, respectively. For the same compound, in assay [4], the result was inactive.
On to `CC1(C)CC(=O)C(C(=O)Nc2ccc(Cl)cc2C(F)(F)F)C(=O)C1`, for which the Activity is 5% in [8] and 45% in assay [9]. For the same compound, the outcome in assay [4] was inactive. The ED50 in assay [5] is 66 mg/kg.
Turning to `CC1(C)CC(=O)C(C(=O)Nc2cccc(C(F)(F)F)c2)C(=O)C1`, the Activity amounted to 40% in assay [10] and 18.5% in [6]. In assay [4], the outcome was inactive. Besides, in [5], the ED50 was determined as 32 mg/kg.
In assay [6], `O=C(Nc1ccc([N+](=O)[O-])cc1)C1C(=O)C2=C(CCCC2)C1=O` showed an Activity of 96.3%. Also, the result in [4] and in assay [12] was inactive. In addition, the result in [11] and in assay [13] was Active.
As for `C[C@@]1(c2ccccc2)NC(=O)N(C(=O)C2=Cc3cc(Cl)ccc3OC2)C1=O`, the Activity was determined as 18.8% in assay [6] and 37% in [7]. For the same compound, the result in assay [4] was inactive.

By EC50 is commonly meant the concentration at which the effect is half-maximal. Broadly, the ED50 is the midpoint of the dose-response relation.
